Measurements reported in ChEMBL document CHEMBL3734737, “Synthesis and Evaluation of a Radioiodinated Tracer with Specificity for Poly(ADP-ribose) Polymerase-1 (PARP-1) in Vivo” (J Med Chem, 2015).

What was measured:
albumin = albumin (Homo sapiens, UniProt P02768); experiment: Protein binding to human serum albumin at 0.5 to 1.5 mg/ml by HPLC method; assay type: ADME; conditions: read-out: PPB (converted)
[1] = Octanol-water partition coefficient, log P of the compound at 0.5 to 1.5 mg/ml by HPLC method; assay type: physicochemical
Summary of the method: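 Samples of 0.5–1.5 mg/mL in MeCN/PBS were run in triplicate on reverse-phase C18 HPLC. The gradient was PBS/MeCN at 1.0 mL/min, with PBS at pH 4.0, 7.4 and 10.0. Retention times were calibrated against seven standards of known chromatographic hydrophobicity index (CHI) to give non-ionized CHI, from which log P was derived.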

[2] = molecular target: Poly [ADP-ribose] polymerase 1 (Homo sapiens, UniProt P09874); experiment: Inhibition of PARP1 (unknown origin) incubated for 10 mins using biotinylated NAD+ and activated DNA by colorimetric assay
[3] = Intrinisc clerarance in human liver microsomes assessed as residual compound level at 60 uM preincubated for 10 mins followed by NADPH addition in KH2PO4 at pH 7.4 by LC-MS method; assay type: ADME; conditions: read-out: CLH
[4] = Drug level in solid feces of human U87MG-Luc2 cells xenografted CD1 mouse at 0.8 to 1.1 MBq, iv after 30 mins by gamma counting method; assay type: ADME, organism-based; conditions: in vivo, 0.5 h, TDE = time-dependent effect
Summary of the method: (§1)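 Female 7–11 week CD1 nude mice carrying subcutaneous U87MG-Luc2 flank xenografts (5×10^6 cells; used 21–30 days post-implant) got a tail-vein bolus of 0.8–1.1 MBq [123I]-tracer in 10% EtOH/0.9% saline. They were killed by CO2 at 30 min (n=3). Tissues were fixed in formaldehyde, weighed and gamma counted. Background was subtracted and %ID/g was derived from a dose-stock control.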

[5] = Drug level in small bowel matter of human U87MG-Luc2 cells xenografted CD1 mouse at 0.8 to 1.1 MBq, iv after 30 mins by gamma counting method; assay type: ADME, organism-based; conditions: in vivo, 0.5 h; summary of the method: as §1
Brain = experiment: Drug level in brain of human U87MG-Luc2 cells xenografted CD1 mouse at 0.8 to 1.1 MBq, iv after 30 mins by gamma counting method; assay type: ADME, organism-based; conditions: in vivo, 0.5 h; summary of the method: as §1
Liver = experiment: Drug level in liver of human U87MG-Luc2 cells xenografted CD1 mouse at 0.8 to 1.1 MBq, iv after 30 mins by gamma counting method; assay type: ADME, organism-based; conditions: in vivo, 0.5 h; summary of the method: as §1
[6] = Metabolic stability in black-6 mouse plasma assessed as residual compound level at 250 uM incubated for 20 hrs by LC-MS method; assay type: ADME, cell-free; conditions: read-out: Stability
Summary of the method: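 Plasma was taken from EDTA-treated female black-6 mouse blood. Compound (10 μL of 250 μM stock into 50 μL plasma; DMSO <1%) was held at room temperature for 0 or 20 h. It was MeOH-precipitated and measured by LC-MS (SIM) against an internal standard, as % parent relative to a no-plasma control. Three experiments, ± SD.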

Sequence of albumin (P02768 whole entry): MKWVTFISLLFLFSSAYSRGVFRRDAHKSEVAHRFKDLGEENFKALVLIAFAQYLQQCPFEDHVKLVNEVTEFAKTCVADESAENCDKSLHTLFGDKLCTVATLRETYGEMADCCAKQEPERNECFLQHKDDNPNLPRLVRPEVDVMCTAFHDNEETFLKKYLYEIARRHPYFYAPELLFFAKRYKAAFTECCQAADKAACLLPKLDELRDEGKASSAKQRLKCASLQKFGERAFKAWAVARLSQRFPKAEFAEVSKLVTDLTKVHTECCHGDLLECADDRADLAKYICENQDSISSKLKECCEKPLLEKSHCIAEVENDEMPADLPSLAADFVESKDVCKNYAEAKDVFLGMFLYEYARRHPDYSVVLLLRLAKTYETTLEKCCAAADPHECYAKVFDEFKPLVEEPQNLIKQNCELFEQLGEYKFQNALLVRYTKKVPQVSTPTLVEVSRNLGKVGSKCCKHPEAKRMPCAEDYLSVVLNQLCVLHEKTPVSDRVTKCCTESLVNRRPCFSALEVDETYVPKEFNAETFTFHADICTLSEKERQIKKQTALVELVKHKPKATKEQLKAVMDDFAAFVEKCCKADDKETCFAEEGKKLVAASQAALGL
Sequence of Poly [ADP-ribose] polymerase 1 (P09874 whole entry): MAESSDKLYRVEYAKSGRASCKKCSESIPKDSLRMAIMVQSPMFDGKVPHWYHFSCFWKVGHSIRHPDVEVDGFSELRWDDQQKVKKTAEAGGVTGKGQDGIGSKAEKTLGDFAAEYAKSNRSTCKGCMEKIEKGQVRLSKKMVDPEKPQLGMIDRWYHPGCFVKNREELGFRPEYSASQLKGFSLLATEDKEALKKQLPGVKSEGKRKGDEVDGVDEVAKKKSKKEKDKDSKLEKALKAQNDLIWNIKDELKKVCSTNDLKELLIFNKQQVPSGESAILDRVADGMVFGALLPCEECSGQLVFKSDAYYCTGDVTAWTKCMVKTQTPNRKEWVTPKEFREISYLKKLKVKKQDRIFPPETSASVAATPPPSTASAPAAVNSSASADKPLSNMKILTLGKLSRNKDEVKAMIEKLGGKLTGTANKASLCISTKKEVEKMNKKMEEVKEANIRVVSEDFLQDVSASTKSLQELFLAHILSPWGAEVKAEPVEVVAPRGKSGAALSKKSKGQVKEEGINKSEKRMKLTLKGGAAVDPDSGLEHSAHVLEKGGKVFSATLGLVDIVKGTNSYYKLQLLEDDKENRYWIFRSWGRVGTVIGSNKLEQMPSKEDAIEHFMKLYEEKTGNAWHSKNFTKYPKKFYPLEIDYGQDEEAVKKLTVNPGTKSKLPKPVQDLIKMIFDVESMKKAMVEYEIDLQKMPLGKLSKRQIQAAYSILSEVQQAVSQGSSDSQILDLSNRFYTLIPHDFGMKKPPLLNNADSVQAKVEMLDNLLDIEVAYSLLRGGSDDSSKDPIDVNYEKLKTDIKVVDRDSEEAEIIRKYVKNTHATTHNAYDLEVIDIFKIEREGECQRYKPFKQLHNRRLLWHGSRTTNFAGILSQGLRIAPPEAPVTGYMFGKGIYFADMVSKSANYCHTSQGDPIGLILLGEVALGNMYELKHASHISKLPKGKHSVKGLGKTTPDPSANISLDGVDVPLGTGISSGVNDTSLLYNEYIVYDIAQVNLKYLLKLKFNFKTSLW

| Structure (SMILES) | fraction unbound (albumin) | logP [1] | IC50 [2] | other results |
| --- | --- | --- | --- | --- |
| O=C1CN=C(c2ccccn2)c2cc(Br)ccc2N1 [BROMAZEPAM] | 0.4 |  |  |  |
| CCCC1O[C@@H]2C[C@H]3[C@@H]4CCC5=CC(=O)C=C[C@]5(C)[C@H]4[C@@H](O)C[C@]3(C)[C@]2(C(=O)CO)O1 (some centres not stated) [BUDESONIDE] | 0.12 |  |  |  |
| COc1ccc(C(=O)N2CCN(C(=O)c3cc(Cc4n[nH]c(=O)c5ccccc45)ccc3F)CC2)cc1I | 0.035 | 2.95 | 17.6 nM |  |
| COC(=O)C1=C(C)NC(C)=C(C(=O)OCCN(C)Cc2ccccc2)C1c1cccc([N+](=O)[O-])c1 (configuration not stated) [NICARDIPINE] | 0.05 |  |  |  |
| CNC(=C[N+](=O)[O-])NCCSCc1csc(CN(C)C)n1 [NIZATIDINE] | 0.65 |  |  |  |
| O=C(c1cccc(I)c1)N1CCN(C(=O)c2cc(Cc3n[nH]c(=O)c4ccccc34)ccc2F)CC1 | 0.039 | 2.97 |  |  |
| NC(=O)N1c2ccccc2C=Cc2ccccc21 [CARBAMAZEPINE] | 0.25 |  |  |  |
| O=C(c1cc(Cc2n[nH]c(=O)c3ccccc23)ccc1F)N1CCN(C(=O)C2CC2)CC1 [OLAPARIB] |  | 1.95 |  | microsomal CLint at 60 µM [3]: 29 µL/min/mg |
| Cc1ccc(C(=O)N2CCN(C(=O)c3cc(Cc4n[nH]c(=O)c5ccccc45)ccc3F)CC2)cc1I | 0.024 | 3.23 | 16.9 nM |  |
| O=C(c1cc(Cc2n[nH]c(=O)c3ccccc23)ccc1F)N1CCN(S(=O)(=O)c2ccc(I)cc2)CC1 | 0.016 | > 3.25 | 22.6 nM |  |
| O=C(COc1ccc(I)cc1)N1CCN(C(=O)c2cc(Cc3n[nH]c(=O)c4ccccc34)ccc2F)CC1 | 0.019 | 3.25 | 3 nM |  |
| O=C(c1ccc([123I])cc1)N1CCN(C(=O)c2cc(Cc3n[nH]c(=O)c4ccccc34)ccc2F)CC1 |  |  |  | Drug uptake [4]: tde; Drug uptake [5]: Active; Drug uptake (Brain): Not Active; Drug uptake (Liver): Active |
| O=C(c1ccc(I)cc1)N1CCN(C(=O)c2cc(Cc3n[nH]c(=O)c4ccccc34)ccc2F)CC1 | 0.038 | 3 |  | remaining at 20 h, 250 µM [6]: 98%; microsomal CLint at 60 µM [3]: 85 µL/min/mg |
| O=C(Cc1cccc(I)c1)N1CCN(C(=O)c2cc(Cc3n[nH]c(=O)c4ccccc34)ccc2F)CC1 | 0.025 | 3.13 | 5.8 nM |  |
